Results on 40 compounds are retold here after ChEMBL document CHEMBL1143448, “1,8-Naphthyridin-4-one derivatives as new ligands of A2A adenosine receptors” (Bioorg Med Chem Lett, 2005).

By Ki is commonly meant a measure of affinity in units of concentration, obtained from inhibition or displacement.

For one experiment, the target named is Adenosine receptor A2a (Homo sapiens, UniProt P29274). Description: Inhibition of [3H]CGS-21680 binding to adenosine A2a receptor of human striatal membrane. The method, boiled down: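 Competition binding to striatal membranes from bovine or human brain, measuring displacement of the specific binding of the tritiated agonist [3H]CGS21680 (2-[[p-(2-carboxyethyl)phenyl]ethyl]amino-5'-N-ethylcarboxamidoadenosine). Affinity reported as Ki (nM) ± error.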

Experiment [1] deals with T1, Adenosine receptor A1 (Homo sapiens, UniProt P30542).
T1 sequence (P30542 whole entry): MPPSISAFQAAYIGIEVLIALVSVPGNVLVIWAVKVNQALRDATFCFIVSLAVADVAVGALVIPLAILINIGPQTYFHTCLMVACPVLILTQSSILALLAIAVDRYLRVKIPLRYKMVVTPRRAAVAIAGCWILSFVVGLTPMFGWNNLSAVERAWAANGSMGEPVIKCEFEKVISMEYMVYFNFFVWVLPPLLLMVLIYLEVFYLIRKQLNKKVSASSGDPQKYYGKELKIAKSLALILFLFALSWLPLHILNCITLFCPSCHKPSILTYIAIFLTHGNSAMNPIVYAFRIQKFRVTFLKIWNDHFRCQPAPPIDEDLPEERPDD
In words: Inhibition of [3H]CHA binding to adenosine A1 receptor of human brain cortical membrane. The method, boiled down: (§1)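 A1 affinity was taken from displacement of specific [3H]N6-cyclohexyladenosine ([3H]CHA, agonist radioligand) binding in bovine or human cortical membranes. Values are given as Ki in nM ± error.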

Experiment [2] addresses T2, Adenosine receptor A1 (Bos taurus, UniProt P28190).
T2 sequence (P28190 whole entry): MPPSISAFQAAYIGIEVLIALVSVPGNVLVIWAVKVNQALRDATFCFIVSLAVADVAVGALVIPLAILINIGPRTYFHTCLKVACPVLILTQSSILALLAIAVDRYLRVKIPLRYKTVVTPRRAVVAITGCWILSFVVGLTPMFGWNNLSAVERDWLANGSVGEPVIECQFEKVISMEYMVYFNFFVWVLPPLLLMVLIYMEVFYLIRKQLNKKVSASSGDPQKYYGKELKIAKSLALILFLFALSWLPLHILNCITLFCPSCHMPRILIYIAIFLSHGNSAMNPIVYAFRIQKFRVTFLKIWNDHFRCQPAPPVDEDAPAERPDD
Description: Inhibition of [3H]CHA binding to adenosine A1 receptor of bovine brain cortical membrane. In short, it runs like this: as §1

Experiment [3] concerns the target Adenosine receptor A2a (Bos taurus). In words: Inhibition of [3H]CGS-21680 binding to adenosine A2a receptor of bovine striatal membrane.

Where only a bound is given, the exact number is not on record here.

Sequence of Adenosine receptor A2a (P29274 whole entry): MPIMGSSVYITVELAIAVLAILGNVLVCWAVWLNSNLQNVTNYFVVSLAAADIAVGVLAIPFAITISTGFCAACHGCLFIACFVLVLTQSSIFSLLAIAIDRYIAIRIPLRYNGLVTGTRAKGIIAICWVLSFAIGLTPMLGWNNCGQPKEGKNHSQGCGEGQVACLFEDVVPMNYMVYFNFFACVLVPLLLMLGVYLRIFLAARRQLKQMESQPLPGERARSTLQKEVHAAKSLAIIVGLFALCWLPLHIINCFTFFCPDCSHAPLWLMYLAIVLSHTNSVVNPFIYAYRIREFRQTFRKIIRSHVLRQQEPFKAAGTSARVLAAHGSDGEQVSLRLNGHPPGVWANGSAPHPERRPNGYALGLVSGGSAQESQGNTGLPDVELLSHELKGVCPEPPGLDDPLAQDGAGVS

With `Cc1ccc2c(O)c(C(=O)NC3CCC(C)CC3)cnc2n1` (configuration not stated), the Ki at Adenosine receptor A2a amounted to 0.36 µM; on Adenosine receptor A1 [1], 5.6 µM; at Adenosine receptor A1 [2] it was 6 µM; in experiment [3], 0.39 µM.

As to `O=C(NCc1ccccc1)c1cnc2nc(NCc3ccccc3)ccc2c1O`, the Ki on Adenosine receptor A1 [2] is 0.677 µM; in experiment [3] it was > 10 µM.

`Cc1ccc2c(O)c(CC(=O)NC3CCCCC3)cnc2n1`: the Ki at Adenosine receptor A1 [1] and on Adenosine receptor A1 [2] was > 10 µM in each case.

In the case of `CCOC(=O)c1cnc2nc(C)ccc2c1O`, the Ki on Adenosine receptor A1 [2] was > 10 µM.

On to `Cc1ccc2c(O)c(Cc3ccccc3Cl)cnc2n1`, for which the figures for the Ki at Adenosine receptor A1 [1] and at Adenosine receptor A1 [2] were 4.16 µM and 8.73 µM, respectively.

As for `Cc1ccc2c(N=[N+]=[N-])c(Cc3ccccc3)cnc2n1`, the Ki on Adenosine receptor A2a is 5.36 µM; at Adenosine receptor A1 [1], > 10 µM; on Adenosine receptor A1 [2] it was 3.34 µM; in experiment [3], 3.36 µM.

For `Cc1ccc2c(O)c(C(=O)NCc3ccco3)cnc2n1`, the Ki on Adenosine receptor A1 [1] was 0.3 µM; at Adenosine receptor A1 [2], 1.35 µM.

With `Cc1ccc2c(O)c(C(=O)OCc3ccccc3)cnc2n1`, the inhibition constant (Ki) (on Adenosine receptor A1 [2]; in experiment [3]) was > 10 µM in each case.

For `Cc1ccc2c(O)c(C(=O)NCc3ccc(Cl)cc3)cnc2n1`, the Ki at Adenosine receptor A1 [1] is 1.63 µM; at Adenosine receptor A1 [2], 1.74 µM.

In the case of `O=C(NCc1ccccc1)c1cnc2nc(NC3CCCCC3)ccc2c1O`, the Ki at Adenosine receptor A1 [2] is > 10 µM.

Regarding `Cc1ccc2c(O)c(C(=O)NCc3ccc(N)cc3)cnc2n1`, the Ki turned out to be 2.86 µM at Adenosine receptor A1 [2] and 0.146 µM in experiment [3].

As to `Cc1ccc2c(NC3CCCCC3)c(Cc3ccccc3)cnc2n1`, the inhibition constant Ki on Adenosine receptor A1 [1] and on Adenosine receptor A1 [2] was > 10 µM throughout.

`Cc1ccc2c(S)c(Cc3ccccc3)cnc2n1` showed a Ki on Adenosine receptor A1 [2] of 6.33 µM. This lies in the single-digit micromolar range.

Regarding `Cc1ccc2c(O)c(C(=O)NN3CCN(C)CC3)cnc2n1`, the Ki on Adenosine receptor A1 [1] and on Adenosine receptor A1 [2] was > 10 µM each time.

For `Cc1ccc2c(O)c(Cc3ccccc3)cnc2n1`, the Ki at Adenosine receptor A2a was 3.33 µM; at Adenosine receptor A1 [1] it was 4.18 µM; at Adenosine receptor A1 [2], > 10 µM; in experiment [3] it was > 10 µM.

`O=C(NCc1ccccc1)c1cnc2nc(NCCc3ccccc3)ccc2c1O` displayed a Ki on Adenosine receptor A1 [2] of 0.977 µM.

Regarding `COc1ccc(CNC(=O)c2cnc3nc(C)ccc3c2O)cc1`, the inhibitory constant (Ki) on Adenosine receptor A2a was 2.41 µM; on Adenosine receptor A1 [1], 4.37 µM; at Adenosine receptor A1 [2], > 10 µM; in experiment [3], 0.74 µM.

`O=C(NCc1ccccc1)c1cnc2nc(Cl)ccc2c1O`: the values for the Ki (on Adenosine receptor A1 [2]; in experiment [3]) were 0.586 µM and 0.067 µM, respectively.

Take `Cc1ccc2c(O)c(C(=O)NC3CCCCC3)cnc2n1`: the inhibition constant Ki at Adenosine receptor A1 [1] and at Adenosine receptor A1 [2] was > 10 µM each time.

Regarding `Cc1ccc2c(Cl)c(Cc3ccccc3)cnc2n1`, the Ki at Adenosine receptor A1 [1] and at Adenosine receptor A1 [2] was > 10 µM in each case.

Turning to `Cc1ccc2c(O)c(C(=O)NC(C)c3ccccc3)cnc2n1` (configuration not stated), the Ki on Adenosine receptor A1 [1] stood at 0.717 µM; on Adenosine receptor A1 [2], 0.418 µM.

On to `Cc1ccc2c(O)c(C(=O)NCc3ccc(F)cc3)cnc2n1`, for which the figures for the Ki at Adenosine receptor A1 [1] and on Adenosine receptor A1 [2] were 1.65 µM and 1.77 µM, respectively.

Regarding `CC(=O)N(C(C)=O)c1ccc(CNC(=O)c2cnc3nc(C)ccc3c2O)cc1`, the Ki at Adenosine receptor A1 [2] was > 10 µM.

For the compound `Cc1ccc2c(O)c(C(=O)NN3CCOCC3)cnc2n1`, the Ki at Adenosine receptor A2a was > 10 µM; on Adenosine receptor A1 [1] it was > 10 µM; at Adenosine receptor A1 [2], > 10 µM; in experiment [3] it was 8.66 µM.

Take `Cc1ccc2c(O)c(C(=O)NCc3ccc(NC(=O)c4ccccc4)cc3)cnc2n1`: the Ki on Adenosine receptor A1 [2] came out at 7.59 µM; in experiment [3] it was 0.588 µM.

As for `O=C(NCc1ccccc1)c1cnc2nc(Br)ccc2c1O`, the affinity at Adenosine receptor A1 [2], expressed as Ki, was 5.32 µM.

As for `Cc1ccc2c(O)c(C(=O)NCCc3ccccc3)cnc2n1`, the Ki turned out to be 0.15 µM at Adenosine receptor A2a, 0.73 µM on Adenosine receptor A1 [1], 0.68 µM on Adenosine receptor A1 [2] and 0.14 µM in experiment [3].

With `CC(=O)Nc1ccc2c(O)c(C(=O)NCc3ccccc3)cnc2n1`, the Ki was > 10 µM on Adenosine receptor A1 [2] and 6.78 µM in experiment [3].

Regarding `O=C(NCc1ccccc1)c1cnc2nc(N(CCO)CCO)ccc2c1O`, the Ki (on Adenosine receptor A1 [2]; in experiment [3]) was > 10 µM each time.

With `CN(C)c1ccc2c(O)c(C(=O)NCc3ccccc3)cnc2n1`, the inhibition constant (Ki) amounted to 0.122 µM on Adenosine receptor A1 [2] and 0.057 µM in experiment [3].

As for `Nc1ccc2c(O)c(C(=O)NCc3ccc(Cl)cc3)cnc2n1`, the Ki at Adenosine receptor A2a was 0.5 µM; on Adenosine receptor A1 [1] it was 6.24 µM; on Adenosine receptor A1 [2] it was 4.49 µM; in experiment [3], 0.54 µM.

`O=C(NCc1ccccc1)c1cnc2ncccc2c1O`: the Ki is 2.75 µM on Adenosine receptor A1 [2] and 1.17 µM in experiment [3].

Consider `Cc1ccc2c(O)c(C(=O)NCc3ccc([N+](=O)[O-])cc3)cnc2n1`, for which the Ki was 1.63 µM on Adenosine receptor A1 [2] and 0.099 µM in experiment [3].

On to `Cc1ccc(CNC(=O)c2cnc3nc(C)ccc3c2O)cc1`, for which affinity at Adenosine receptor A1 [1] was put at a Ki of 1.58 µM.

As for `Cc1ccc2c(O)c(C(=O)NCCC(C)C)cnc2n1`, the Ki at Adenosine receptor A2a is 0.64 µM; at Adenosine receptor A1 [1], > 10 µM; at Adenosine receptor A1 [2], > 10 µM; in experiment [3] it was 1.43 µM.

Turning to `Cc1ccc2c(NN)c(Cc3ccccc3)cnc2n1`, the Ki at Adenosine receptor A2a is > 10 µM; at Adenosine receptor A1 [1] it was > 10 µM; at Adenosine receptor A1 [2], 0.22 µM; in experiment [3], 0.72 µM.

For the compound `O=C(NCc1ccccc1)c1cnc2[nH]c(=O)ccc2c1O`, the Ki on Adenosine receptor A1 [2] was > 10 µM.

For the compound `Nc1ccc2c(O)c(C(=O)NCc3ccccc3)cnc2n1`, the Ki at Adenosine receptor A1 [1] was 0.63 µM; on Adenosine receptor A1 [2] it was 0.97 µM.

With `Cc1ccc2c(O)c(C(=O)NCc3ccccc3)cnc2n1`, the results for the Ki at Adenosine receptor A1 [1] and at Adenosine receptor A1 [2] were 0.63 µM and 0.28 µM, respectively.

With `Cc1ccc2c(O)c(CC(=O)NCc3ccccc3)cnc2n1`, the Ki is 0.87 µM at Adenosine receptor A2a, > 10 µM on Adenosine receptor A1 [1], > 10 µM at Adenosine receptor A1 [2] and > 10 µM in experiment [3].
